Reference: ChEMBL document CHEMBL1132410, “5-Chloro-N-(4-methoxy-3-piperazin-1-yl- phenyl)-3-methyl-2-benzothiophenesulfon- amide (SB-271046): a potent, selective, and orally bioavailable 5-HT6 receptor antagonist” (J Med Chem, 1999)

Key:
[1] = target: 5-hydroxytryptamine receptor 6 (Homo sapiens, UniProt P50406); experiment: Binding affinity against human cloned 5-hydroxytryptamine 6 receptor in HeLa cells using [3H]LSD; type: cell-based
In short: (§1)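 Radioligand binding at human cloned receptors; cell hosts and radioligands as listed per line: 5-HT1A, 5-HT2A, 5-HT2B, 5-HT2C and 5-HT7 in HEK 293 cells; 5-HT1B, 5-HT1D, 5-HT1E, 5-HT1F, D2 and D3 in CHO cells; 5-HT6 in HeLa cells. Values are the mean of at least two determinations, each within 0.2 log unit of the mean.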

[2] = target: T1, 5-hydroxytryptamine receptor 1F (Homo sapiens, UniProt P30939); experiment: Compound was tested for its binding affinity against 5-hydroxytryptamine 1F receptor in human cloned receptors in CHO cells using [3H]5-HT; type: cell-based; in short: as §1
T1 sequence (P30939 whole entry): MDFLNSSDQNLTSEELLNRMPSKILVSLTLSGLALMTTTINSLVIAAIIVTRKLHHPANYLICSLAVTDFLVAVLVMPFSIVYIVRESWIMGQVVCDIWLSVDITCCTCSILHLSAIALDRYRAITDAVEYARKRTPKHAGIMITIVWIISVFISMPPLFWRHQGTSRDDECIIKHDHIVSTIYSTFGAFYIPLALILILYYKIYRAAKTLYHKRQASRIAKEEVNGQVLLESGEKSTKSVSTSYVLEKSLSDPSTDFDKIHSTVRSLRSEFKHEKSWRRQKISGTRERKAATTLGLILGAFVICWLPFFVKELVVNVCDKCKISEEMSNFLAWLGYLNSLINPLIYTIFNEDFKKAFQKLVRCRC

[3] = target: 5-hydroxytryptamine receptor 1B (Homo sapiens, UniProt P28222); experiment: Compound was tested for its binding affinity against human cloned 5-hydroxytryptamine 1B receptor in CHO cells using [3H]5-HT; type: cell-based; in short: as §1
[4] = target: D(2) dopamine receptor (Homo sapiens, UniProt P14416); experiment: Compound was tested for its binding affinity against Dopamine receptor D2 in human cloned receptors in CHO cells using [125 I]iodosulpride; type: cell-based; in short: as §1
[5] = target: 5-hydroxytryptamine receptor 1E (Homo sapiens, UniProt P28566); experiment: Compound was tested for its binding affinity against cloned human 5-hydroxytryptamine 1E receptor in CHO cells using [3H]-5-HT; type: cell-based; in short: as §1
[6] = target: 5-hydroxytryptamine receptor 2A (Homo sapiens, UniProt P28223); experiment: Compound was tested for its binding affinity against 5-hydroxytryptamine 2A receptor in human cloned receptors in HEK 293 cells using [3H]ketanserin; type: cell-based, HEK293; in short: as §1
[7] = target: 5-hydroxytryptamine receptor 1D (Homo sapiens, UniProt P28221); experiment: Compound was tested for its binding affinity against human cloned 5-hydroxytryptamine 1D receptor in CHO cells using [3H]5-HT; type: cell-based; in short: as §1
[8] = target: T2, 5-hydroxytryptamine receptor 2C (Homo sapiens, UniProt P28335); experiment: Compound was tested for its binding affinity against human cloned 5-hydroxytryptamine 2C receptor in HEK 293 cells using [3H]mesulergine; type: cell-based, HEK293; in short: as §1
T2 sequence (P28335 whole entry): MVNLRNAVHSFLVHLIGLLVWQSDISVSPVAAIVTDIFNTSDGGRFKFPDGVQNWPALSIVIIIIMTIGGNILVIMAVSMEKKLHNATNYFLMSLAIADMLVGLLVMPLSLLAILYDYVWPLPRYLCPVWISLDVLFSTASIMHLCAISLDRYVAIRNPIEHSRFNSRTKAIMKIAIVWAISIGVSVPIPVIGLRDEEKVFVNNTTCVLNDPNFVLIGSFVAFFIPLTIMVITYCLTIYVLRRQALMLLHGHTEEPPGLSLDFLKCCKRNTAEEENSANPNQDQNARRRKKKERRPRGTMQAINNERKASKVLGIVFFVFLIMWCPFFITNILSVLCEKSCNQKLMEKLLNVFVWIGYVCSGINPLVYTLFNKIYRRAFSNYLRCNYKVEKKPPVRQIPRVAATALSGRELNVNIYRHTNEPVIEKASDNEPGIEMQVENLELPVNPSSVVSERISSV

[9] = target: Cytochrome P450 2D6 (Homo sapiens, UniProt P10635); experiment: Inhibition of human cytochrome P450 2D6 as bufuralol 1''-hydroxylation (10 uM); type: ADME
In short: (§2)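 Heterologously expressed human CYP isoforms in isoform-selective assays, with substrate at its Km. CYP1A2: caffeine N3-demethylation (500 μM). CYP2C9: tolbutamide methylhydroxylation (100 μM). CYP2C19: S-mephenytoin 4-hydroxylation (100 μM). CYP2D6: bufuralol 1'-hydroxylation (10 μM). CYP3A4: total cyclosporin oxidation (1 μM). IC50 is the mean of duplicate determinations, agreeing within 10%.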

[10] = target: 5-hydroxytryptamine receptor 2B (Homo sapiens, UniProt P41595); experiment: Compound was tested for its binding affinity against cloned human 5-hydroxytryptamine 2B receptor in HEK 293 cells using [3H]5-HT; type: cell-based, HEK293; in short: as §1
[11] = target: T3, Cytochrome P450 1A2 (Homo sapiens, UniProt P05177); experiment: Inhibition of human cytochrome P450 1A2 activity as caffeine N3 demethylation (500 uM); type: ADME; in short: as §2
T3 sequence (P05177 whole entry): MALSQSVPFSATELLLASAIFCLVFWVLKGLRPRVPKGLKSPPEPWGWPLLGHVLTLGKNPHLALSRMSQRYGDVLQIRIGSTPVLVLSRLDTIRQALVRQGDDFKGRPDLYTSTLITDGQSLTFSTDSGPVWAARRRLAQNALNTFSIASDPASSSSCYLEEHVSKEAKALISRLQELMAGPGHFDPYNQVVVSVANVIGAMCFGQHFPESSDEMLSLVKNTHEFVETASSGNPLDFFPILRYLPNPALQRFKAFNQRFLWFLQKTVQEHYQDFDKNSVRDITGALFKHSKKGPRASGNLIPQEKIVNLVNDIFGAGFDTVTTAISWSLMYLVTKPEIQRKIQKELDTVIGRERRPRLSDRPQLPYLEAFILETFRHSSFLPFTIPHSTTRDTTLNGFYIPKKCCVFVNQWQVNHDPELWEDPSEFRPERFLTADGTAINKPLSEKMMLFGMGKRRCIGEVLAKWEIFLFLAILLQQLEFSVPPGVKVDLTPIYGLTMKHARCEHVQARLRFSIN

[12] = target: Cytochrome P450 2C9 (Homo sapiens, UniProt P11712); experiment: Inhibitory potential of human cytochrome P450 2C9 as Tolbutamide methylhydroxylation (100 uM); type: ADME; in short: as §2
[13] = target: T4, Alpha-1B adrenergic receptor (Homo sapiens, UniProt P35368); experiment: Compound was tested for its binding affinity against adrenergic Alpha-1B adrenergic receptor
T4 sequence (P35368 whole entry): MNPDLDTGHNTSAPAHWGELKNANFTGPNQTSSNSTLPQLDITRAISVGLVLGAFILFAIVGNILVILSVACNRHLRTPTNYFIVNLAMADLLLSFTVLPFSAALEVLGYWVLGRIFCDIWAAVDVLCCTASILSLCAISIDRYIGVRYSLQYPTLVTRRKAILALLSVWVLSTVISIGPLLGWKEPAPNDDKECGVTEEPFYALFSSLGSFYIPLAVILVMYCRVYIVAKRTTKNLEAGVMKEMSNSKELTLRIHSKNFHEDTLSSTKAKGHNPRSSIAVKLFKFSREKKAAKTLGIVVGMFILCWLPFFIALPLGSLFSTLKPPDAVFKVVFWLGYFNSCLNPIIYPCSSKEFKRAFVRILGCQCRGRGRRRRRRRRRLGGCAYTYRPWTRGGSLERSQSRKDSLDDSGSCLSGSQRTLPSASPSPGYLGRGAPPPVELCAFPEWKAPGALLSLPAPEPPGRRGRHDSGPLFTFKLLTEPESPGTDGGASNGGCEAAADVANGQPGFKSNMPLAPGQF

[14] = target: Cytochrome P450 2C19 (Homo sapiens, UniProt P33261); experiment: Inhibition of human cytochrome P450 2C19 as S-mephenytoin-4-hydroxylation (100 uM); type: ADME; in short: as §2
[15] = organism: Homo sapiens; experiment: Selectivity for 5-HT6 receptors with respect to the 5-HT1A, 5-HT1B, 5-HT1D, 5-HT1E, 5-HT1F, 5-HT2A, 5-HT2B, 5-HT2C, 5-HT4, 5-HT7, Alpha-1B, D2, D3 receptors.
[16] = target: D(3) dopamine receptor (Homo sapiens, UniProt P35462); experiment: Compound was tested for its binding affinity against Dopamine receptor D3 in human cloned receptors in CHO cells using [125 I]iodosulpride; type: cell-based; in short: as §1
[17] = target: T4, Alpha-1B adrenergic receptor; experiment: Compound was tested for its binding affinity against Alpha-1B adrenergic receptor
[18] = target: 5-hydroxytryptamine receptor 7 (Homo sapiens, UniProt P34969); experiment: Compound was tested for its binding affinity against human cloned 5-hydroxytryptamine 7 receptor in HEK 293 cells using [3H]5-CT; type: cell-based, HEK293; in short: as §1
[19] = target: T5, 5-hydroxytryptamine receptor 1A (Homo sapiens, UniProt P08908); experiment: Compound was tested for its binding affinity against 5-hydroxytryptamine 1A receptor in human cloned receptors in HEK 293 cells using [3H]8-OH-DPAT; type: cell-based, HEK293; in short: as §1
T5 sequence (P08908 whole entry): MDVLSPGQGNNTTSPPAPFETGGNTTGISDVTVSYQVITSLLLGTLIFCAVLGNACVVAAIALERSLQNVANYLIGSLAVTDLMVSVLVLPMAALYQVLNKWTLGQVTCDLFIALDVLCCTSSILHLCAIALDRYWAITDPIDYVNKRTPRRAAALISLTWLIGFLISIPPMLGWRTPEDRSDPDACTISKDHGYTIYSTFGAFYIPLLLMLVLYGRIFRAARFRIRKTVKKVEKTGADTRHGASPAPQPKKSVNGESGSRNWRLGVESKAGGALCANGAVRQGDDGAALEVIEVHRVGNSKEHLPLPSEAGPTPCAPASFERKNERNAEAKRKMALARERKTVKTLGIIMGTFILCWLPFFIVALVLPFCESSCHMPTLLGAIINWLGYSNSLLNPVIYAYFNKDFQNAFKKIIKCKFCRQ

[20] = target: 5-hydroxytryptamine receptor 4 (Homo sapiens, UniProt Q13639); experiment: Compound was tested for its binding affinity against 5-hydroxytryptamine 4 receptor
[21] = target: Cytochrome P450 3A4 (Homo sapiens, UniProt P08684); experiment: Inhibition of human cytochrome P450 3A4 as total cyclosporin oxidation (1 uM); type: ADME
In short: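 Heterologously expressed human CYP isoforms in isoform-selective assays, with substrate at its Km. CYP1A2: caffeine N3-demethylation (500 μM). CYP2C9: tolbutamide methylhydroxylation (100 μM). CYP2C19: S-mephenytoin 4-hydroxylation (100 μM). CYP2D6: bufuralol 1'-hydroxylation (10 μM). CYP3A4: total cyclosporin oxidation (1 μM).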

5-hydroxytryptamine receptor 1B, sequence (P28222 whole entry): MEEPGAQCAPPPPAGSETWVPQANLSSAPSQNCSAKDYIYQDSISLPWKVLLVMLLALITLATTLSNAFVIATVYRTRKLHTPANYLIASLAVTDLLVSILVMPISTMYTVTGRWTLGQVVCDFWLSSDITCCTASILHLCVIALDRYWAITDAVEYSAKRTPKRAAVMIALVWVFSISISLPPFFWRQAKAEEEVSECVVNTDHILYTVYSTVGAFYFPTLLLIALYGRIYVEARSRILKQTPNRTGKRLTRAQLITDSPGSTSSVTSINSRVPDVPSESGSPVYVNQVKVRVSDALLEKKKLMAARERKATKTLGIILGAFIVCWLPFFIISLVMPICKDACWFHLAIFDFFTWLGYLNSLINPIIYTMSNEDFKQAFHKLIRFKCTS
5-hydroxytryptamine receptor 6, sequence (P50406 whole entry): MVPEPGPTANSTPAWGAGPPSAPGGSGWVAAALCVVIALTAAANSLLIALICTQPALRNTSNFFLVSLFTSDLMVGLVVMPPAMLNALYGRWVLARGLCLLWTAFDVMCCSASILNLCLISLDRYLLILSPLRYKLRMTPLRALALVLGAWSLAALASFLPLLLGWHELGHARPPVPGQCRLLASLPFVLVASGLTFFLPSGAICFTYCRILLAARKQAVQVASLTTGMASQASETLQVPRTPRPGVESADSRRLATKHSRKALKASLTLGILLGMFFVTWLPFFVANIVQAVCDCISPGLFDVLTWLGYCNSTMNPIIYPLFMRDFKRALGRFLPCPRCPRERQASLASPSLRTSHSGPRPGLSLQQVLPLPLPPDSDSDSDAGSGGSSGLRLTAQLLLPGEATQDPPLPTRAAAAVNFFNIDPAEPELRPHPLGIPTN
5-hydroxytryptamine receptor 1E, sequence (P28566 whole entry): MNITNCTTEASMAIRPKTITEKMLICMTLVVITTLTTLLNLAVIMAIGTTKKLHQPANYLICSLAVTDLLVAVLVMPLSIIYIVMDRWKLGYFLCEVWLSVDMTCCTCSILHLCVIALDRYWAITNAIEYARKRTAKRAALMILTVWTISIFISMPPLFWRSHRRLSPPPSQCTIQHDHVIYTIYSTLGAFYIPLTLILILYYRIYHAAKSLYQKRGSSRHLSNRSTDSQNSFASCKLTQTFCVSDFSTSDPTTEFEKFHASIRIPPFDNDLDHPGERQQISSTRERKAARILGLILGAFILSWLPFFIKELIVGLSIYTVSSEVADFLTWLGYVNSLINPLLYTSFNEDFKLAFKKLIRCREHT
5-hydroxytryptamine receptor 2A, sequence (P28223 whole entry): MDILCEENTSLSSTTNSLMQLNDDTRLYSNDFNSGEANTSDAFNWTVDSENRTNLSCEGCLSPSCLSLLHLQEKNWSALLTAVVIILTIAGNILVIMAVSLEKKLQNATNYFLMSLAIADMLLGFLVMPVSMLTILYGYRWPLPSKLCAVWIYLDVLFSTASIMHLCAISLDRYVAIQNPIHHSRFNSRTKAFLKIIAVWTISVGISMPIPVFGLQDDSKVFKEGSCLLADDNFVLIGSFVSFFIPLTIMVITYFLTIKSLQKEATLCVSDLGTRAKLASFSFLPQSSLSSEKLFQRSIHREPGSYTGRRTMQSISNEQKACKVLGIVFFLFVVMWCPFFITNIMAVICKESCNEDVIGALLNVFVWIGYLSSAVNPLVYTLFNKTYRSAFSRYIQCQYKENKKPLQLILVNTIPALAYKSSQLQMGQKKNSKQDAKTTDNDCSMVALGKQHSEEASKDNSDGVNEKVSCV
D(2) dopamine receptor, sequence (P14416 whole entry): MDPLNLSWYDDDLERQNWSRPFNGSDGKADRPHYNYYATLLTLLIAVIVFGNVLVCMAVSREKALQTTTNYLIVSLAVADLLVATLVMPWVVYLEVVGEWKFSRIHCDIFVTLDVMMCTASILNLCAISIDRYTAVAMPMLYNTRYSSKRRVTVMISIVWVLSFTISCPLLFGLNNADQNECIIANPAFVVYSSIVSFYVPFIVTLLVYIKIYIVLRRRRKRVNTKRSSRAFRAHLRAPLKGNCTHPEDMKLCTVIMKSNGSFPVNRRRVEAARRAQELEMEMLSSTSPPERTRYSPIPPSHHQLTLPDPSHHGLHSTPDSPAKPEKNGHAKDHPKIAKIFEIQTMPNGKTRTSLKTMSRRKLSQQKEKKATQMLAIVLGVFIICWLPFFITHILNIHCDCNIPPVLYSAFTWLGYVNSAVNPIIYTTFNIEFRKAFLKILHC
5-hydroxytryptamine receptor 2B, sequence (P41595 whole entry): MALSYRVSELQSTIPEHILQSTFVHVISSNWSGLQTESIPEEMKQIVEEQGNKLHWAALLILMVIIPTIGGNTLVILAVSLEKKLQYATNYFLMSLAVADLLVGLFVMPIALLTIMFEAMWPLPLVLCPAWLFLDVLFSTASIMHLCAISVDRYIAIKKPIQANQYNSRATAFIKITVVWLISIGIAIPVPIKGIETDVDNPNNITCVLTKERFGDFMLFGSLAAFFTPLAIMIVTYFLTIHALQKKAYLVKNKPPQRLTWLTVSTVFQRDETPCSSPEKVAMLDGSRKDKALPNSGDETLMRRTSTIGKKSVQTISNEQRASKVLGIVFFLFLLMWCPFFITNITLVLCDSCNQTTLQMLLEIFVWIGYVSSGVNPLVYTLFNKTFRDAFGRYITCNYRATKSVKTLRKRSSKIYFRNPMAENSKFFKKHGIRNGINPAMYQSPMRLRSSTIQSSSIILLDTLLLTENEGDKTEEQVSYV
5-hydroxytryptamine receptor 1D, sequence (P28221 whole entry): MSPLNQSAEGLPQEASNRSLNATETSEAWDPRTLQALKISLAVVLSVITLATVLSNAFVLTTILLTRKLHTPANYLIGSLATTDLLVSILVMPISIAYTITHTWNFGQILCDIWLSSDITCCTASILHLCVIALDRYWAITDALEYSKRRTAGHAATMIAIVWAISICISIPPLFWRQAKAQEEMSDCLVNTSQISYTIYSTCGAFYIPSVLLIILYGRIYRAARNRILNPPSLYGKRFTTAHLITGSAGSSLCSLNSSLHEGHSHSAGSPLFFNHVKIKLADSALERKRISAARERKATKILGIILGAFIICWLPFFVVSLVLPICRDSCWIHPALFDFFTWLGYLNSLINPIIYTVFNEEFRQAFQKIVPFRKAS
D(3) dopamine receptor, sequence (P35462 whole entry): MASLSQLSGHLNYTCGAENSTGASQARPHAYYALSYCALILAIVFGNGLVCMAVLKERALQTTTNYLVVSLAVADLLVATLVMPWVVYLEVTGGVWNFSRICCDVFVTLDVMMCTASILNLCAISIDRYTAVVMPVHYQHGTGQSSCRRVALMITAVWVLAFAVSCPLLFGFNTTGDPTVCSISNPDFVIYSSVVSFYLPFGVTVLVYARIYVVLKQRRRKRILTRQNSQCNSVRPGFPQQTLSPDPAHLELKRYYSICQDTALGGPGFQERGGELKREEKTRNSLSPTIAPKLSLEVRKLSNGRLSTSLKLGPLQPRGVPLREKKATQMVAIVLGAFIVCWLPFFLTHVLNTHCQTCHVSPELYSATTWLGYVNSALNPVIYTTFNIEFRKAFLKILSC
5-hydroxytryptamine receptor 4, sequence (Q13639 whole entry): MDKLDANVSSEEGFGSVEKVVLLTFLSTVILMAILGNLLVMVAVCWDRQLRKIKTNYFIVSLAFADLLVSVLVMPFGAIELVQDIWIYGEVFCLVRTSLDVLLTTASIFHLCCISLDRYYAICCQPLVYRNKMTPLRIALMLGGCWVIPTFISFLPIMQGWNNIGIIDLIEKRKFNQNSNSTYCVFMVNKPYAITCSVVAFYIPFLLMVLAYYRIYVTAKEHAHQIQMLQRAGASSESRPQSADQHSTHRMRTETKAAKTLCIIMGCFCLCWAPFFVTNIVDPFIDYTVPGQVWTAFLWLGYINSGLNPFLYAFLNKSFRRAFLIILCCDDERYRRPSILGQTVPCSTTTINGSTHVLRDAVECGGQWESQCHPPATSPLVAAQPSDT
Cytochrome P450 2C9, sequence (P11712 whole entry): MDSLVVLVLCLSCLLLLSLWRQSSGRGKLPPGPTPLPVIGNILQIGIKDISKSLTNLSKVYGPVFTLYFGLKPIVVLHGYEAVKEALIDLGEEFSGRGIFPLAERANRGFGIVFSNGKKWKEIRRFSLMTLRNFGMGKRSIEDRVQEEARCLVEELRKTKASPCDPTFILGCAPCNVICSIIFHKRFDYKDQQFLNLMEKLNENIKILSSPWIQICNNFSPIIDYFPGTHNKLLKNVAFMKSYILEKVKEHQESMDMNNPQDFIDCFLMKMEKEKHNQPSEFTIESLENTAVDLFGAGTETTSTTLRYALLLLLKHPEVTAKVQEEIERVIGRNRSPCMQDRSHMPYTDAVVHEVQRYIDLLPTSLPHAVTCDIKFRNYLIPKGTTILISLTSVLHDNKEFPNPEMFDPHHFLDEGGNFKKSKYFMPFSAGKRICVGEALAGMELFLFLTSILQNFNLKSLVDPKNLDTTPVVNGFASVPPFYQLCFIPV
Cytochrome P450 2D6, sequence (P10635 whole entry, canonical isoform): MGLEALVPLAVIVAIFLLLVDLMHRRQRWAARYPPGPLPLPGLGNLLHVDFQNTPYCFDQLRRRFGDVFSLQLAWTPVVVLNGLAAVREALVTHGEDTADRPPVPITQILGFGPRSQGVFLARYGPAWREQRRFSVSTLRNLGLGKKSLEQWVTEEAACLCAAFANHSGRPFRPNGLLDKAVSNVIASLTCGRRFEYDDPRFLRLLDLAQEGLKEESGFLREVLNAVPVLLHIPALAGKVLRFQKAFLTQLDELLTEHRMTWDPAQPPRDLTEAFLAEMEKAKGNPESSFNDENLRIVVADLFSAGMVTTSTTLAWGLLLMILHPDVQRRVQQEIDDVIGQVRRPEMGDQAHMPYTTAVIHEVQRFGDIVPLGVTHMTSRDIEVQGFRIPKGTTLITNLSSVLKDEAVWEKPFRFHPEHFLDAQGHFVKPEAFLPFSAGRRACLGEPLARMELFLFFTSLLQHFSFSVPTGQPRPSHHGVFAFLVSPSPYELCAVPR

COc1ccc(NS(=O)(=O)c2ccc([N+](=O)[O-])cc2)cc1N1CCN(C)CC1
Ki [1]: 79.4 nM

CNc1cc(NS(=O)(=O)c2ccc(N)cc2)cc(NC)n1
Ki [1]: 12.6 nM

COc1ccc(NS(=O)(=O)c2sc3ccc(Cl)cc3c2C)cc1N1CCNCC1
Ki [2]: > 1000 nM
Ki [3]: 794 nM
Ki [4]: 2510 nM
Ki [5]: > 10000 nM
Ki [6]: > 2510 nM
Ki [7]: 251 nM
Ki [8]: 2000 nM
IC50 [9]: 32 µM
Ki [10]: > 3980 nM
IC50 [11]: 66 µM
IC50 [12]: > 100 µM
Ki [13]: 2000 nM
IC50 [14]: 26 µM

CNc1cc(NS(=O)(=O)c2ccc(N)cc2)nc(NC)n1
Ki [1]: 50.1 nM

COc1ccc(NS(=O)(=O)c2c(F)c(Br)cc(F)c2Br)cc1N1CCN(C)CC1
Ki [1]: 3.16 nM
Selectivity [15]: > 300

COc1ccc(NS(=O)(=O)c2cccc(C#N)c2)cc1N1CCN(C)CC1
Ki [1]: 63.1 nM

COc1ccc(NS(=O)(=O)c2ccccc2)cc1N1CCN(C)CC1
Ki [1]: 10 nM
Selectivity [15]: 80

COc1ccc(NS(=O)(=O)c2sc3ccc(Cl)cc3c2C)cc1N1CCN(C)CC1
Ki [2]: 251 nM
Ki [3]: 794 nM
Ki [4]: 794 nM
Ki [5]: 2510 nM
Ki [6]: 1000 nM
Ki [7]: 200 nM
Ki [16]: 200 nM
Ki [8]: 501 nM
Ki [17]: 2000 nM
Ki [10]: 1000 nM
Ki [18]: 3160 nM
Ki [19]: 501 nM
Ki [20]: 3160 nM

COc1ccc(NS(=O)(=O)c2cc(I)ccc2C)cc1N1CCN(C)CC1
Ki [1]: 1 nM
Selectivity [15]: > 125

COc1ccc(NS(=O)(=O)c2cccc(I)c2)cc1N1CCN(C)CC1
Ki [1]: 0.794 nM
Selectivity [15]: > 200

COc1ccc(NS(=O)(=O)c2cc(Cl)cc(Cl)c2)cc1N1CCN(C)CC1
Ki [1]: 2 nM
Selectivity [15]: > 100

COc1ccc(NS(=O)(=O)c2c(C)sc3ccc(Cl)cc23)cc1N1CCN(C)CC1
Ki [1]: 1.26 nM
Selectivity [15]: > 300

COc1ccc(NS(=O)(=O)c2cn(C)cn2)cc1N1CCN(C)CC1
Ki [1]: 794 nM

COc1ccc(NS(=O)(=O)c2ccc3c(Cl)cccc3c2)cc1N1CCN(C)CC1
Ki [1]: 0.794 nM
Selectivity [15]: > 250

COc1ccc(NS(=O)(=O)c2ccc(Br)cc2)cc1N1CCN(C)CC1
Ki [2]: 316 nM
Ki [3]: 398 nM
Ki [4]: 3980 nM
Ki [5]: 1580 nM
Ki [6]: 1260 nM
Ki [7]: 251 nM
Ki [16]: 794 nM
Ki [8]: 1000 nM
IC50 [9]: 11 µM
Ki [10]: 631 nM
IC50 [11]: 10 µM
IC50 [12]: > 100 µM
Ki [18]: 2510 nM
Ki [19]: 251 nM
Ki [13]: 2510 nM
Ki [1]: 5.01 nM
IC50 [14]: 46 µM
IC50 [21]: 6 µM
Ki [20]: 2510 nM
